These results are taken from ChEMBL document CHEMBL4364329, “Prodrug Activation by a Viral Protease: Evaluating Combretastatin Peptide Hybrids To Selectively Target Infected Cells” (ACS Med Chem Lett, 2019).

The source made the active and inactive calls. No cut-off for these calls is given here. Non-standard residues stand in square brackets, D forms with d. Residues, ends and D or L forms follow the SMILES beside them. ξ: configuration not given here. *: point of attachment. X1 = COc1ccc(/C=C\c2cc(OC)c(OC)c(OC)c2)cc1N*; 2Abz = Nc1ccccc1C(=O)O; ξNle = CCCCC(N)C(=O)O; Bz = O=C(c1ccccc1)*

For data set [1], the target named is Tubulin (Sus scrofa) (UniProt P02554+P02550). Nature of the data set: Inhibition of porcine tubulin polymerization at 10 uM preincubated at 37 degC for 30 mins followed by chilling to 0 degC and subsequent addition of GTP by microtiter plate based absorbance detection assay relative to control. The format is protein assay.
Chain of Tubulin (Sus scrofa) (P02550 whole entry, looked up): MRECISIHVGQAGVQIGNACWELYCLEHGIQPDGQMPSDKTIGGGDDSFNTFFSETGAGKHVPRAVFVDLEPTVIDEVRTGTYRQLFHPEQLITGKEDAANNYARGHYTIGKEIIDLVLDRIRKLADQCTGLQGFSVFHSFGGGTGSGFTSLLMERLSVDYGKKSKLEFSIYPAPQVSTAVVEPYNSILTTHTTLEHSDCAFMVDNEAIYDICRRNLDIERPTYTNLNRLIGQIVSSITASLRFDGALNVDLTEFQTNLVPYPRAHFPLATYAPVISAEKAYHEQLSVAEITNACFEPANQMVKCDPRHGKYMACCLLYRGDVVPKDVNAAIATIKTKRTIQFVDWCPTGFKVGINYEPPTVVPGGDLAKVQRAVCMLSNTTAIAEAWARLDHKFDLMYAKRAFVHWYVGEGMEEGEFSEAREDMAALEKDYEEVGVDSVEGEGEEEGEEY
Chain of Tubulin (Sus scrofa) (P02554 whole entry, looked up): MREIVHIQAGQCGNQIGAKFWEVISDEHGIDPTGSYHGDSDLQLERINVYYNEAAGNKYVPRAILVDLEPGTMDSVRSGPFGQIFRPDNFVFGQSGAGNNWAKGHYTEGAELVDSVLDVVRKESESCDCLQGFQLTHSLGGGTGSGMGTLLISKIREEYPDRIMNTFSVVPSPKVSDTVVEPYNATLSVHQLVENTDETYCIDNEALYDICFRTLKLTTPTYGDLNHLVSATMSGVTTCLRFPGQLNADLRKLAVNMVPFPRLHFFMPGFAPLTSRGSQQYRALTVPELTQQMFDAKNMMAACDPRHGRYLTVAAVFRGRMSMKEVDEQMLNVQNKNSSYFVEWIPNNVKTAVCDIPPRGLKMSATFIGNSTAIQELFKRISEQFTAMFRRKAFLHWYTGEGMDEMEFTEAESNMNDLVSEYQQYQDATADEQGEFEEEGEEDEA
The subject of data set [2] is HeLa. Nature of the data set: Cytotoxicity against human HeLa cells harboring Dengue virus serotype 2 NS2B-NS3 protease assessed as reduction in cell viability after 72 hrs by cell titer blue assay. It is filed as functional, cell-based. Put shortly:
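DENV2 protease-expressing HeLa cells (DENV2proHeLa) were incubated with compound for 72 h. CC50 was determined from triplicate wells.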
In general terms: Alamar Blue is a resazurin reagent that responds to reducing activity.

Data set [3] has as its target Genome polyprotein (dengue virus type 2) (UniProt P29990). Nature of the data set: Inhibition of Dengue virus serotype 2 NS2B-NS3 protease expressed in Escherichia coli BL21 lambda (DE3) cells at 250 uM preincubated with enzyme for 15 mins followed by 2-Abz-Nle-Lys-Arg-Arg-Ser-(3-NO2)-Tyr-NH2 FRET substrate addition measured for 15 mins by fluorescence analysis.
In data set [4] the test system is CCCCC(NC(=O)c1ccccc1N)C(=O)N[C@@H](CCCCN)C(=O)N[C@@H](CCCNC(=N)N)C(=O)N[C@@H](CCCNC(=N)N)C(=O)N[C@@H](CO)C(=O)N[C@@H](Cc1ccc(O)cc1)C(N)=O. The data set can be described thus: (§1) Substrate activity at Dengue virus serotype 2 NS2B-NS3 protease expressed in Escherichia coli BL21 lambda (DE3) cells assessed as Km for compound hydrolysis in TRIS buffer at pH 9 incubated for 10 mins at room temperature by Lineweaver-Burk plot analysis. It is filed as ADME, dengue virus type 2. The gist of the method: (§2)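 Recombinant DENV NS2B-NS3 protease at 1 μM incubated with substrate from 100 μM up to 1 mM in pH 9 buffer for 10 min at room temperature. Triplicate wells. Km, vmax and kcat were derived from a Lineweaver–Burk plot.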

For data set [5], the system named is COc1ccc(/C=C\c2cc(OC)c(OC)c(OC)c2)cc1NC(=O)[C@H](C)NC(=O)[C@H](CCCNC(=N)N)NC(=O)[C@H](CCCNC(=N)N)NC(=O)c1ccccc1. The data set is described as §1. The format is ADME, dengue virus type 2. The gist of the method: as §2
Data set [6] concerns COc1ccc(/C=C\c2cc(OC)c(OC)c(OC)c2)cc1NC(=O)CNC(=O)[C@H](CCCNC(=N)N)NC(=O)[C@H](CCCCN)NC(=O)c1ccccc1. The data set is described as §1. The format is ADME, dengue virus type 2. The gist of the method: as §2
The test system of data set [7] is COc1ccc(/C=C\c2cc(OC)c(OC)c(OC)c2)cc1NC(=O)CNC(=O)CNC(=O)[C@H](CCCNC(=N)N)NC(=O)[C@H](CCCNC(=N)N)NC(=O)c1ccccc1. The data set is described as §1. It is filed as ADME, dengue virus type 2. The gist of the method:
as §2

The subject of data set [8] is COc1ccc(/C=C\c2cc(OC)c(OC)c(OC)c2)cc1NC(=O)CNC(=O)[C@H](CCCNC(=N)N)NC(=O)[C@H](CCCNC(=N)N)NC(=O)c1ccccc1. The data set is described as §1. It is filed as ADME, dengue virus type 2. Put shortly:
as §2

For `COc1ccc(/C=C\c2cc(OC)c(OC)c(OC)c2)cc1NC(=O)CCNC(=O)[C@H](CCCNC(=N)N)NC(=O)[C@H](CCCNC(=N)N)NC(=O)c1ccccc1`, the inhibition in data set [1] is 3.4%. For the same molecule, in data set [2], the Activity result was “Toxic”.

For the molecule `COc1ccc(/C=C\c2cc(OC)c(OC)c(OC)c2)cc1NC(=O)CNC(=O)[C@H](CCCNC(=N)N)NC(=O)[C@H](CCCNC(=N)N)NC(=O)c1ccccc1`, the inhibition in data set [1] came out at 26%. In data set [2], the Activity result is “Toxic”.

Regarding `COc1ccc(/C=C\c2cc(OC)c(OC)c(OC)c2)cc1NC(=O)CNC(=O)[C@H](CCCNC(=N)N)NC(=O)[C@H](CCCCN)NC(=O)c1ccccc1`, in data set [1], the inhibition is -5.7%. In addition, in data set [2], the Activity entry is “Toxic”.

Regarding `COc1ccc(/C=C\c2cc(OC)c(OC)c(OC)c2)cc1NC(=O)[C@H](CO)NC(=O)[C@H](CCCNC(=N)N)NC(=O)[C@H](CCCNC(=N)N)NC(=O)c1ccccc1`, the inhibition in data set [1] came out at 1.9%. Moreover, the Activity entry in data set [2] is “Toxic”.

Turning to `COc1ccc(/C=C\c2cc(OC)c(OC)c(OC)c2)cc1NC(=O)[C@H](C)N`, the inhibition in data set [1] is 40.5%.

For `COc1ccc(/C=C\c2cc(OC)c(OC)c(OC)c2)cc1NC(=O)CN`, the inhibition in data set [1] amounted to 61%.

In the case of `COc1ccc(/C=C\c2cc(OC)c(OC)c(OC)c2)cc1O`, the inhibition in data set [1] stood at 60.3%. Besides, the Activity result in data set [2] was “Toxic”.

As for `CCCCC(NC(=O)c1ccccc1N)C(=O)N[C@@H](CCCCN)C(=O)N[C@@H](CCCNC(=N)N)C(=O)N[C@@H](CCCNC(=N)N)C(=O)N[C@@H](CO)C(=O)N[C@@H](Cc1ccc(O)cc1)C(N)=O` (stereo partly drawn) (H-[2Abz][ξNle]KRRSY-NH2), the inhibition entry in data set [1] was “inactive”.

In the case of `COc1ccc(/C=C\c2cc(OC)c(OC)c(OC)c2)cc1NC(=O)CNC(=O)CNC(=O)[C@H](CCCNC(=N)N)NC(=O)[C@H](CCCNC(=N)N)NC(=O)c1ccccc1` (Bz-RRGG-X1), the inhibition in data set [1] is 13.4%. Besides, the Activity entry in data set [2] was “Toxic”.

In the case of `N=C(N)NCCC[C@H](NC(=O)[C@H](CCCCN)NC(=O)c1ccccc1)C(=O)O` (Bz-Lys-Arg-OH), the inhibition in data set [3] stood at 12.2%.

As for `COc1ccc(/C=C\c2cc(OC)c(OC)c(OC)c2)cc1NC(=O)[C@H](CO)NC(=O)[C@H](CCCNC(=N)N)NC(=O)[C@H](CCCCN)NC(=O)c1ccccc1`, in data set [1], the inhibition is -4.2%.

`COc1ccc(/C=C\c2cc(OC)c(OC)c(OC)c2)cc1N`: the inhibition in data set [1] was determined as 33.1%. The Activity entry in data set [2] is “Toxic”.

In the case of `N=C(N)NCCC[C@H](NC(=O)[C@H](CCCNC(=N)N)NC(=O)c1ccccc1)C(=O)O` (Bz-Arg-Arg-OH), the inhibition in data set [3] stood at 35%.

With `COc1ccc(/C=C\c2cc(OC)c(OC)c(OC)c2)cc1NC(=O)[C@H](C)NC(=O)[C@H](CCCNC(=N)N)NC(=O)[C@H](CCCCN)NC(=O)c1ccccc1`, the inhibition in data set [1] was -4.9%.

`COc1ccc(/C=C\c2cc(OC)c(OC)c(OC)c2)cc1NC(=O)[C@H](C)NC(=O)[C@H](CCCNC(=N)N)NC(=O)[C@H](CCCNC(=N)N)NC(=O)c1ccccc1`: the inhibition in data set [1] was 3.4%. Moreover, in data set [2], the Activity result is “Toxic”.

For “Genome polyprotein (Dengue virus 2 Thailand/16681/84)”, the Michaelis constant (Km) in data set [4] came out at 182 µM; in data set [5], 949 µM; in data set [6], 173 µM; in data set [7], 144 µM; in data set [8], 225 µM. The Vmax in data set [4] was 10.1 µM/min; in data set [5] it was 17 µM/min; in data set [6], 2.14 µM/min; in data set [7], 4.69 µM/min; in data set [8] it was 6.18 µM/min. The kcat in data set [4] is 0.168 s⁻¹; in data set [5] it was 0.284 s⁻¹; in data set [6] it was 0.0357 s⁻¹; in data set [7] it was 0.0782 s⁻¹; in data set [8] it was 0.103 s⁻¹.

One may read the inhibition as the change of the read-out against control, counted positive when it falls. As a reminder, the Km is the substrate concentration at which the rate is half of its maximum. What is called Vmax is the rate approached at saturating substrate. For orientation: kcat means the number of substrate molecules converted per active site and unit of time at saturation.
